The target in one test is T1, GABA transporter 4 (Mus musculus, UniProt P31650).
T1 sequence (P31650 whole entry): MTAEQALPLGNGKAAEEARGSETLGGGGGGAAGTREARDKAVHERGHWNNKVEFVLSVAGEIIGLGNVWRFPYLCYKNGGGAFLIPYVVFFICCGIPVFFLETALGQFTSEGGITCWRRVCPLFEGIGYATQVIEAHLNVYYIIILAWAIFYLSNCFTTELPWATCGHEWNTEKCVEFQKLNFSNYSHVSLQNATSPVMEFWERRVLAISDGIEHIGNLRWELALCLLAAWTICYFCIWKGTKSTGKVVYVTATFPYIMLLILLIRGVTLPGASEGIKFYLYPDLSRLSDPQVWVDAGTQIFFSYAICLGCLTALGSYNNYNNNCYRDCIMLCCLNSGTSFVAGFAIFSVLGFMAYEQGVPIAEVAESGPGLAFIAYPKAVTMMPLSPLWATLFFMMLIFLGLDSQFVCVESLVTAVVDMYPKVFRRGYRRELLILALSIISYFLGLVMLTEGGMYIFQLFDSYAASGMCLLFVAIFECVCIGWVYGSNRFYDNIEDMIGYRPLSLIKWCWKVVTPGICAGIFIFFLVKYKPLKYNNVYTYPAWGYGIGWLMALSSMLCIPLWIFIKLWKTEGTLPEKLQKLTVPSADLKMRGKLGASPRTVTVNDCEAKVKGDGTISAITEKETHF
Put plainly: Inhibition of mouse GAT4 expressed in HEK293 cells assessed as decrease in [3H]GABA uptake preincubated for 25 mins followed by [3H]GABA addition measured after 4 mins by liquid scintillation counting analysis. Type of test: cell-based. Put shortly:
(§1)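 [³H]GABA uptake assay in HEK cells expressing the mGAT subtype named in the line, run in triplicate. Potencies are given as pIC₅₀ ± SEM. No SEM is given where only one triplicate measurement was made. Where 100 µM test compound left uptake at or above 50% (pIC₅₀ ≤ 4.00), the percent remaining [³H]GABA uptake at 100 µM is reported instead.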

The target in test [1] is T2, Sodium- and chloride-dependent GABA transporter 1 (Mus musculus, UniProt P31648). Nature of the test: Inhibition of mouse GAT1 expressed in HEK293 cells assessed as decrease in [3H]GABA uptake preincubated for 25 mins followed by [3H]GABA addition measured after 4 mins by liquid scintillation counting analysis. Type of test: cell-based. Put shortly:
as §1

Test [2] addresses Sodium- and chloride-dependent GABA transporter 1 (Mus musculus) (UniProt P31648). Nature of the test: Inhibition of [2H10]NO 711 binding to mouse GAT1 expressed in HEK293 cell membranes assessed as remaining NO711 binding at 100 uM after 40 mins by LC-ESI-MS-MS analysis relative to control.
Test [3] addresses T2, Sodium- and chloride-dependent GABA transporter 1. Nature of the test: Inhibition of [2H10]NO 711 binding to mouse GAT1 expressed in HEK293 cell membranes after 40 mins by LC-ESI-MS-MS analysis. A digest of the protocol:
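MS Binding Assay on mGAT1 expressed in HEK cells, with NO711 as marker. Run in triplicate. Results are reported as pKi ± SEM. Where only one triplicate measurement was made, no SEM is given.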

Test [4] has as its system GABA transporter mGAT3 (Slc6a13) (Mus musculus). Put plainly: Inhibition of mouse GAT3 expressed in HEK293 cells assessed as decrease in [3H]GABA uptake at 100 uM preincubated for 25 mins followed by [3H]GABA addition measured after 4 mins by liquid scintillation counting analysis relative to control. Also on record: scale not given: the % may be the effect or the level left.

For test [5], the system named is betaine/GABA transporter BGT1 (mGAT2, Slc6a12) (Mus musculus). Put plainly: Inhibition of mouse GAT2 expressed in HEK293 cells assessed as decrease in [3H]GABA uptake at 100 uM preincubated for 25 mins followed by [3H]GABA addition measured after 10 mins by liquid scintillation counting analysis relative to control. Further details: scale not given: the % may be the effect or the level left.

Test [6] concerns the target T3, GABA transporter 4 (Mus musculus) (UniProt P31650).
T3 sequence (whole entry): T1 sequence (P31650 whole entry)
Put plainly: Inhibition of mouse GAT4 expressed in HEK293 cells assessed as decrease in [3H]GABA uptake at 100 uM preincubated for 25 mins followed by [3H]GABA addition measured after 4 mins by liquid scintillation counting analysis relative to control. Type of test: cell-based. Further details: scale not given: the % may be the effect or the level left. A digest of the protocol:
as §1

In test [7] the target is Sodium- and chloride-dependent GABA transporter 1 (Mus musculus) (UniProt P31648). Put plainly: Inhibition of mouse GAT1 expressed in HEK293 cells assessed as decrease in [3H]GABA uptake at 100 uM preincubated for 25 mins followed by [3H]GABA addition measured after 4 mins by liquid scintillation counting analysis relative to control. Type of test: cell-based. Also on record: scale not given: the % may be the effect or the level left. Put shortly: as §1

Molecules are shown by their SMILES.

In the case of `COc1ccc(C(OCCN2CCC[C@H](C(=O)O)C2)(c2ccc(OC)cc2)c2ccc(OC)cc2C)cc1`, the IC50 – broadly, the concentration needed to halve the response being measured – was 1.66 µM on GABA transporter 4 and 64.6 µM in test [1]. The Activity in test [2] turned out to be 59%.

In the case of `COc1ccc(C(/C=C/CN2CCCC(C(=O)O)C2)(c2ccc(OC)cc2)c2ccc(OC)cc2)cc1` (configuration not stated), the Ki (commonly a measure of affinity in units of concentration, obtained from inhibition or displacement) in test [3] is 14.8 µM.

Turning to `COc1ccc(C(OCCN2CCCC(C(=O)O)C2)(c2ccc(OC)cc2C)c2ccc(OC)cc2C)cc1` (configuration not stated), the inhibition constant Ki in test [3] is 38 µM. The figures for the IC50 (at GABA transporter 4; in test [1]) were 8.51 µM and 67.6 µM, respectively.

On to `COc1ccc(C(C#CCN2CCCC(C(=O)O)C2)(c2ccc(OC)cc2)c2ccc3sccc3c2)cc1` (racemic), for which, in test [3], the Ki is 1.91 µM. Besides, the figures for the IC50 (at GABA transporter 4; in test [1]) were 12 µM and 11 µM, respectively.

With `COc1ccc(C(CC#CCN2CCCC(C(=O)O)C2)(c2ccc(OC)cc2)c2ccc(OC)cc2)cc1` (racemic), the Ki in test [3] was 37.2 µM. In addition, the IC50 at GABA transporter 4 was 17.4 µM; in test [1], 52.5 µM.

As for `O=C(O)C1CCCN(CCC#CC(c2ccccc2)(c2ccccc2)c2ccccc2)C1` (racemic), the figures for the Activity in test [4], in test [5] and in test [6] were 61%, 66% and 64%, respectively. Besides, the affinity in test [3], expressed as Ki, was 0.0912 µM. Besides, the IC50 in test [1] is 0.427 µM.

For the molecule `COc1ccc(C(C#CCN2CCCC(C(=O)O)C2)(c2ccc(OC)cc2)c2nccs2)cc1` (racemic), the Activity stood at 68% in test [7], 82% in test [4], 84% in test [5] and 79% in test [6]. This molecule gave a Ki in test [3] of 77.6 µM.

As to `C=C=C(CN1CCCC(C(=O)O)C1)C(c1ccc(OC)cc1)(c1ccc(OC)cc1)c1ccc(OC)cc1` (racemic), the figures for the Activity in test [7], in test [5] and in test [2] were 69%, 77% and 57%, respectively. Also, the IC50 on GABA transporter 4 is 49 µM.

Consider `COc1ccc(C(C#CCN2CCCC(C(=O)O)C2)(c2ccc(OC)cc2)c2ccsc2)cc1` (racemic), for which the Activity in test [5] was 70%. This molecule also had a Ki in test [3] of 5.25 µM. In addition, the IC50 was 34.7 µM on GABA transporter 4 and 25.1 µM in test [1].

Regarding `O=C(O)C1CCCN(CC#CCC(c2ccccc2)(c2ccccc2)c2ccccc2)C1` (racemic), the Activity is 50% in test [4] and 66% in test [5]. The same molecule gave a Ki in test [3] of 14.5 µM. Moreover, the IC50 is 70.8 µM on GABA transporter 4 and 35.5 µM in test [1].

Regarding `COc1ccc(CC(C#CCN2CCCC(C(=O)O)C2)(c2ccc(OC)cc2)c2ccc(OC)cc2)cc1` (racemic), the Activity in test [5] came to 53%. In test [3], this molecule gave an inhibition constant Ki of 1.91 µM. The IC50 at GABA transporter 4 is 36.3 µM; in test [1], 13.2 µM.

In turn, `COc1ccc(C(C#CCN2CCCC(C(=O)O)C2)(c2ccc(OC)cc2)c2ccc3c(c2)OCO3)cc1` (racemic) had an inhibition constant Ki in test [3] of 4.9 µM. For the same molecule, the IC50 is 51.3 µM at GABA transporter 4 and 22.9 µM in test [1].

Take `COc1ccc(C(C#CCN2CCCC(C(=O)O)C2)c2ccc(OC)cc2)cc1` (racemic): the Activity in test [5] came to 80%. Moreover, affinity in test [3] was put at a Ki of 1.1 µM. Further, the IC50 was 23.4 µM on GABA transporter 4 and 3.72 µM in test [1].

With `COc1ccc(C(C#CCCN2CCCC(C(=O)O)C2)(c2ccc(OC)cc2)c2ccc(OC)cc2)cc1` (racemic), the Ki in test [3] is 2.75 µM. Besides, the IC50 on GABA transporter 4 is 25.7 µM; in test [1], 15.8 µM.

As for `COc1ccc(C(C#CCN2CCCC(C(=O)O)C2)(Cc2ccccc2)c2ccc(OC)cc2)cc1` (racemic), in test [5], the Activity is 67%. In test [3], this molecule gave a Ki of 2.14 µM. For the same molecule, the figures for the concentration for half-maximal inhibition (IC50) (at GABA transporter 4; in test [1]) were 41.7 µM and 8.32 µM, respectively.

In test [3], `COc1ccc(C(C#CCN2CCCC(C(=O)O)C2)(c2ccc(OC)cc2)c2ccc(OC)cc2)cc1` (racemic) had a Ki of 4.37 µM. Moreover, the results for the IC50 (at GABA transporter 4; in test [1]) were 29.5 µM and 14.5 µM, respectively.

Turning to `C=C=C(CN1CCCC(C(=O)O)C1)C(c1ccccc1)(c1ccccc1)c1ccccc1` (racemic), the Activity in test [7] turned out to be 62%; in test [4], 80%; in test [5] it was 87%; in test [2] it was 70%; in test [6], 54%.

On to `COc1ccc(C(C#CCN2CCCC(C(=O)O)C2)(c2ccc(OC)cc2)c2nccn2C)cc1` (racemic), for which the Activity in test [7] stood at 80%; in test [4], 103%; in test [5], 106%; in test [2], 83%; in test [6], 91%.

As for `COc1ccc(C(O)(C#CCN2CCCC(C(=O)O)C2)c2ccc(OC)cc2)cc1` (racemic), the Activity worked out at 66% in test [7]; 74% in test [4]; 72% in test [5]; 59% in test [2]; 69% in test [6].

These data come from ChEMBL document CHEMBL4118262, “Synthesis and biological evaluation of novel N-substituted nipecotic acid derivatives with an alkyne spacer as GABA uptake inhibitors” (Bioorg Med Chem, 2018).
